Source: ChEMBL document CHEMBL2375282, “Spirohexenolide A targets human macrophage migration inhibitory factor (hMIF)” (J Nat Prod, 2013)
The source made the active and inactive calls. The calls are words filed in the database; no cut-off is given here.

Tests used:
HCT-116 [1] = test: Cellular uptake in human HCT116 cells assessed as increase in blue fluorescence at 10 uM after 1 hr by inverted confocal microscopic analysis; format: ADME, cell-based; conditions: hct-116, 1 h
Method in brief: (§1)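 Live HCT116 cells in McCoy's 5A with 10% FCS, 37 °C, 5% CO2. Compound added as 10× stock in media, final DMSO under 0.5%. Time-lapse imaging over 24 h at 10–15 min intervals, then spinning-disk confocal at selected times (1, 6, 24 h) with IAF tag excitation 360 nm and emission 470 nm. Lysosomes counterstained with LysoTracker Red after fixation in formaldehyde/glutaraldehyde.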

[2] = Drug uptake in human HCT116 cell membrane at 10 uM after 1 hr by inverted confocal microscopic analysis; format: ADME, cell-based; conditions: hct-116, 1 h; method in brief: as §1
[3] = Drug uptake in human HCT116 cell cytoplasm at 10 uM after 1 hr by inverted confocal microscopic analysis; format: ADME, cell-based; conditions: hct-116, 1 h; method in brief: as §1
HCT-116 [4] = test: Cytotoxicity against human HCT116 cells assessed as compaction of chromatin at 10 uM after 24 hrs by inverted confocal microscopic analysis; format: cell-based; conditions: hct-116, 24 h; method in brief: as §1
HCT-116 [5] = test: Cytotoxicity against human HCT116 cells assessed as membrane blebbing at 10 uM after 24 hrs by inverted confocal microscopic analysis; format: cell-based; conditions: hct-116, 24 h; method in brief: as §1
[6] = target: T1, Macrophage migration inhibitory factor (Homo sapiens) (UniProt P14174); test: Binding affinity to MIF in human HCT116 live cell lysates by Western blotting analysis; conditions: HCT-116
T1 sequence (whole entry): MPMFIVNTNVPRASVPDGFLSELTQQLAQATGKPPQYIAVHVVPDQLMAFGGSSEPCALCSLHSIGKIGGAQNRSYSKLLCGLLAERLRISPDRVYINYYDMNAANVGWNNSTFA
Method in brief: (§2)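 Affinity capture with immunoaffinity-fluorescent (IAF)-tagged probe. Live-cell route: HCT116 cells incubated 4 h at 37 °C with 15 μg probe in 15 mL media, then lysed (D-PBS, 5 mM EDTA, 1% NP-40, protease inhibitors). Whole-lysate route: probe added after lysis. Lysate immunoprecipitated on anti-IAF mAb resin 4 h at 4 °C. Elution with 0.1 M glycine-HCl pH 2.5, then NuPAGE and blotting with anti-hMIF mAb.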

[7] = target: T1, Macrophage migration inhibitory factor (Homo sapiens); test: Binding affinity to human recombinant MIF expressed in Escherichia coli BL21(DE3) lysates by Western blotting analysis
Method in brief: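 E. coli BL21(DE3) lysate expressing recombinant hMIF (pET-11b, 0.4 mM IPTG, 4 h), 1–2 mg net protein. Immunoprecipitated with 1 μg IAF-tagged probe on anti-IAF mAb resin, 4 h at 4 °C. Glycine-HCl pH 2.5 elution. Blot probed with mouse anti-hMIF monoclonal and AP-conjugated secondary, BCIP/NBT development.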

[8] = target: T1, Macrophage migration inhibitory factor (Homo sapiens); test: Binding affinity to MIF in human HCT116 whole cell lysates by Western blotting analysis; conditions: HCT-116; method in brief: as §2
[9] = target: T1, Macrophage migration inhibitory factor (Homo sapiens); test: Inhibition of human recombinant MIF tautomerase activity expressed in Escherichia coli BL21(DE3) at 100 uM in presence of dopachrome
Method in brief: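 Dopachrome made from 0.24 mM DOPA plus 0.48 mM NaIO4 in 25 mM potassium phosphate pH 7.2, 5 min at rt. Added 1:1 to wells holding 10 μM purified recombinant hMIF premixed with 100 μM compound. Kinetics followed immediately at 485 nm. Controls: buffer, compound alone, hMIF alone.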

HCT-116 [10] = test: Cytotoxicity against human HCT116 cells by MTT assay; format: functional, cell-based
Method in brief: (§3)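 HCT-116 cells grown in McCoy's 5A with 10% heat-inactivated FCS and penicillin/streptomycin at 37 °C, 5% CO2. Conventional MTT assay, run in triplicate at 5 or 6 concentrations spanning 0 to 0.035 mg/mL. Repeated until deviation fell within 5%.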

[11] = Cellular uptake in human HCT116 cells assessed as lysosomal localization at 10 uM after 6 to 12 hrs by inverted confocal microscopic analysis; format: ADME, cell-based, Lysosome; conditions: hct-116, 10 µM; method in brief: as §1
[12] = Cytotoxicity against human NCI60 cells by MTT assay; format: functional
[13] = target: T1, Macrophage migration inhibitory factor (Homo sapiens); test: Inhibition of human MIF-mediated AKT phosphorylation expressed in mouse NIH/3T3 cells after 30 mins by Western blotting analysis; format: cell-based; conditions: NIH3T3
Method in brief: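 NIH/3T3 cells grown 24 h in DMEM with 10% FCS in 12-well plates, then serum-starved 24 h. Treated 30 min with hMIF (1 μg) plus DMSO or plus compound (0.1 μg) in 100 μL medium. Lysates blotted for p-Akt Ser473, total Akt and GAPDH. p-Akt/Akt ratio normalized to GAPDH, with untreated cells set to 1. Three independent experiments.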

[14] = target: T2, Macrophage migration inhibitory factor (Homo sapiens, UniProt P14174); test: Binding affinity to human recombinant MIF expressed in Escherichia coli BL21(DE3) by isothermal titration calorimetric assay
T2 sequence (P14174 whole entry): T1 sequence (whole entry)
Method in brief: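 Recombinant hMIF from E. coli BL-21(DE3) (pET-11b), purified by SP/Q flow-through, dialyzed in 50 mM potassium phosphate pH 7.4. ITC at 30 °C: 1.25 mM hMIF titrated from syringe into 1.5 mL of 0.5 mM ligand in the same buffer with 2% DMSO. Buffer-only titration used as control. Kd fitted with a sigmoid function over multiple analyses.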

[15] = target: T1, Macrophage migration inhibitory factor (Homo sapiens); test: Inhibition of human recombinant Alexa 488-labeled MIF expressed in Escherichia coli BL21(DE3) assessed as inhibition of uptake into human HCT116 cells at 30 uM after 2 hrs by inverted confocal microscopic analysis; conditions: HCT-116
Method in brief: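 Recombinant hMIF labeled with Alexa Fluor 488 (~0.3 dye per protein) in NaHCO3 pH 8.3. HCT-116 cells given 1.5 μM Alexa-hMIF premixed with 30 μM compound for 2 h at 37 °C, then washed and fixed with formaldehyde/glutaraldehyde. Two-color confocal imaging: 375 nm excitation with 448 nm emission, and 488 nm excitation with 524 nm emission.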

HCT-116 [16] = test: Growth inhibition of human HCT116 cells; format: functional; method in brief: as §3
[17] = read-out: LC50 (the source's name)

Row | SMILES | Drug uptake (HCT-116 [1]) | Drug uptake [2] | Drug uptake [3] | Activity (HCT-116 [4]) | Activity (HCT-116 [5]) | Activity [6] | Activity [7] | Activity [8] | inhibition [9] | IC50 (HCT-116 [10]) [µM] | Drug uptake [11] | GI50 [12] [µM] | TGI [12] [µM] | CC50 [12, 17] [µM] | inhibition [13] | Kd [14] [µM] | inhibition [15] | GI50 (HCT-116 [16]) [µM] | TGI (HCT-116 [16]) [µM] | CC50 (HCT-116 [16]; [17]) [µM]
1 | CC1=C[C@]2(C)/C=C(C)/C=C/C[C@@H](OC(=O)CCC(=O)NCCCCCCNC(=O)Cc3cc(=O)oc4cc(N(C)C)ccc34)/C=C3C=C/C(=C4\C(=O)O[C@]2(C[C@@H]1C)C4=O)OC/3 | Active | Active | Active | Toxic | Toxic | Active | Active | Active | inactive | 6 | Active | – | – | – | – | – | – | – | – | –
2 | CC1=C[C@]2(C)/C=C(C)/C=C/C[C@@H](OC(=O)CCn3cc(CNC(=O)Cc4cc(=O)oc5cc(N(C)C)ccc45)nn3)/C=C3C=C/C(=C4\C(=O)O[C@]2(C[C@@H]1C)C4=O)OC/3 | – | – | – | – | – | – | – | – | – | 21.2 | – | – | – | – | – | – | – | – | – | –
3 | CC1=C[C@]2(C)/C=C(C)/C=C/C[C@@H](O)/C=C3C=C/C(=C4\C(=O)O[C@]2(C[C@@H]1C)C4=O)OC/3 | – | – | – | – | – | – | – | – | inactive | 36 | – | 2.16 | 8.81 | 33.2 | Active | 35.9 | Active | 0.79 | 5.01 | 100
